Experimental data reported in ChEMBL document CHEMBL1121698, “Cyclic urea and thiourea derivatives as inducers of murine erythroleukemia differentiation” (1981).

Assays:
Format in all cases: functional, Mus musculus
[1] = test system: Friend leukemia cell line; assay: Cell growth of friend erythroleukemia cells measured as percentage of control on day 6 at a concentration of 4 mM; conditions: at 4 mM
[2] = test system: Friend leukemia cell line; assay: Percent of untreated control cell growth evaluated in friend leukemia cells on day 3 at a concentration of 4 mM; conditions: at 4 mM
[3] = test system: Friend leukemia cell line; assay: The degree of erythroid maturation was measured by assessing the proportion of benzidine-positive friend leukemia cells at a concentration of 4 mM
Procedure, shortened: (§1)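 Friend erythroleukemia clone 745A cells seeded at 10^5 cells/mL in DMEM with 15% fetal calf serum at 37 °C, 10% CO2. Agent given at seeding, continuous exposure, twofold-graded concentrations; Me2SO positive control in each experiment. On day 6, hemoglobin-containing cells scored cytologically by staining with acid benzidine peroxide. Optimum concentration averaged from at least two experiments.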

[4] = test system: Friend leukemia cell line; assay: The degree of erythroid maturation was measured by assessing the proportion of benzidine-positive cells at a concentration of 4 mM; conditions: at 4 mM
[5] = test system: Friend leukemia cell line; assay: The degree of erythroid maturation was measured by assessing the proportion of benzidine-positive cells at a concentration of 2 mM; procedure, shortened: as §1
[6] = test system: Friend leukemia cell line; assay: Cell growth of friend erythroleukemia cells measured as percentage of control on day 6 at a concentration of 2 mM
Procedure, shortened: (§2)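 Friend murine erythroleukemia clone 745A grown in suspension at 37 °C, 10% CO2, in DMEM with 15% fetal calf serum, streptomycin and penicillin. Agent added at seeding of exponentially growing cells (10^5 cells/mL), continuous exposure over twofold-graded concentrations. Cell numbers counted electronically on days 3 and 6, expressed relative to untreated control. At least two separate experiments.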

[7] = test system: Friend leukemia cell line; assay: Percent of untreated control cell growth evaluated in friend leukemia cells on day 3 at a concentration of 2 mM; procedure, shortened: as §2
[8] = test system: Friend leukemia cell line; assay: Cell growth of friend erythroleukemia cells measured as percentage of control on day 6 at a concentration of 0.1-10 mM; procedure, shortened: as §2
[9] = test system: Friend leukemia cell line; assay: Percent of untreated control cell growth evaluated in friend leukemia cells on day 3 at a concentration of 0.1-10 mM; procedure, shortened: as §2
[10] = test system: Friend leukemia cell line; assay: The degree of erythroid maturation was measured by assessing the proportion of benzidine-positive friend leukemia cells at a concentration of 0.1-10 mM; procedure, shortened: as §1
[11] = test system: Friend leukemia cell line; assay: The degree of erythroid maturation was measured by assessing the proportion of benzidine-positive friend leukemia cells at a concentration of 2 mM; procedure, shortened: as §1
[12] = test system: Friend leukemia cell line; assay: The degree of erythroid maturation was measured by assessing the proportion of benzidine-positive friend leukemia cells at a concentration of 16 mM; procedure, shortened: as §1
[13] = test system: Friend leukemia cell line; assay: Cell growth of friend erythroleukemia cells measured as percentage of control on day 6 at a concentration of 16 mM; procedure, shortened: as §2
[14] = test system: Friend leukemia cell line; assay: Percent of untreated control cell growth evaluated in friend leukemia cells on day 3 at a concentration of 16 mM; procedure, shortened: as §2
[15] = test system: Friend leukemia cell line; assay: Cell growth of friend erythroleukemia cells measured as percentage of control on day 6 at a concentration of 1 mM; procedure, shortened: as §2
[16] = test system: Friend leukemia cell line; assay: Percent of untreated control cell growth evaluated in friend leukemia cells on day 3 at a concentration of 1 mM; procedure, shortened: as §2
[17] = test system: Friend leukemia cell line; assay: The degree of erythroid maturation was measured by assessing the proportion of benzidine-positive friend leukemia cells at a concentration of 1 mM; procedure, shortened: as §1
[18] = test system: Friend leukemia cell line; assay: Effect on the replication and erythroid differentiation of friend leukemia cells on day 6 at a concentration of 210 mM
[19] = test system: Friend leukemia cell line; assay: The degree of erythroid maturation was measured by assessing the proportion of benzidine-positive cells at a concentration of 210 mM; procedure, shortened: as §1
[20] = test system: Friend leukemia cell line; assay: Percent of untreated control cell growth evaluated in friend leukemia cells on day 3 at a concentration of 105 mM; procedure, shortened: as §2
[21] = test system: Friend leukemia cell line; assay: Cell growth of friend erythroleukemia cells measured as percentage of control on day 6 at a concentration of 105 mM; procedure, shortened: as §2
[22] = test system: Friend leukemia cell line; assay: Effect on the replication and erythroid differentiation of friend leukemia cells on day 3 at a concentration of 210 mM

| Structure (SMILES) | Cell growth [1] [%] | Cell growth [2] [%] | Benzidine positive cells [5] [%] | Cell growth [6] [%] | Cell growth [7] [%] | further results |
| --- | --- | --- | --- | --- | --- | --- |
| CCN1CCCN(CC)C1=O | 127 | 160 | – | – | – | Benzidine positive cells [3]: 70% |
| CN1CCCN(C)C1=S | 135 | 75 | – | – | – | Benzidine positive cells [4]: 83% |
| SC1=NCCCCN1 | – | – | 42 | 82 | 54 | – |
| SC1=NCCCN1 | – | – | 14 | 44 | 144 | – |
| CCCCN1CCCN(CCCC)C1=O | – | – | – | – | – | Cell growth [8]: <1%; Cell growth [9]: <5%; Benzidine positive cells [10]: <1% |
| O=C(N1CCCCC1)N1CCCCC1 | 33 | 28 | – | – | – | Benzidine positive cells [3]: 10% |
| CCN1CCCCN(CC)C1=O | 131 | 40 | – | – | – | Benzidine positive cells [3]: 31% |
| CCN(CC)C(=O)N(CC)CC | – | – | – | 77 | 69 | Benzidine positive cells [11]: 68% |
| O=C1NCCN1 | 108 | 88 | – | – | – | Benzidine positive cells [4]: 4% |
| CCN1CCN(CC)C1=O | – | – | – | – | – | Benzidine positive cells [12]: 81%; Cell growth [13]: 140%; Cell growth [14]: 36% |
| CCN1CCN(CC)C1=S | – | – | – | 120 | 60 | Benzidine positive cells [11]: 84% |
| CN(C)C(=S)N(C)C | – | – | 79 | 98 | 123 | – |
| CN1CCCN(C)C1=O | – | – | 92 | 87 | 90 | – |
| CN1CCCNC1=O | – | – | 50 | 136 | 46 | – |
| CN1CCN(C)C1=O | 73 | 70 | – | – | – | Benzidine positive cells [4]: 92% |
| CCN(CC)C(=S)N(CC)CC | – | – | – | – | – | Cell growth [8]: <1%; Cell growth [9]: <4%; Benzidine positive cells [10]: <1% |
| O=C1NCCCCN1 | – | – | 66 | 104 | 93 | – |
| O=C1NCCCN1 | 121 | 124 | – | – | – | Benzidine positive cells [4]: 15% |
| CN1CCCCN(C)C1=O | 61 | 25 | – | – | – | Benzidine positive cells [3]: 92% |
| CN1CCN(C)C1=S | – | – | 66 | 95 | 102 | – |
| CN1CCCCN(C)C1=S | 73 | 64 | – | – | – | Benzidine positive cells [3]: 79% |
| CCN1CCCN(CC)C1=S | – | – | – | – | – | Cell growth [15]: 97%; Cell growth [16]: 45%; Benzidine positive cells [17]: 61% |
| CN1CCCN=C1S | – | – | 22 | 166 | 107 | – |
| C[S+](C)[O-] [DIMETHYL SULFOXIDE] | – | – | – | – | – | Benzidine positive cells [4]: 75%; Cell growth [18]: 110%; Benzidine positive cells [19]: 94%; Cell growth [20]: 70%; Cell growth [21]: 120%; Cell growth [22]: 72% |
| S=C1NCCN1 [ETHYLENE THIOUREA] | 62 | 128 | – | – | – | Benzidine positive cells [4]: 21% |
